Shown are actives, neighbours in structure and some others; about 2.3% of the full set was active somewhere.
Scp1 inh – blocks human Scp-1 phosphatase activity; Q9GZU7; Recombinant Scp1, phosphopeptide, malachite green phosphate absorbance; inhibition, % at 20 µM; 0.88% of 340,000 active; AID 493091;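 active = inhibition above about 50% at 20 µM, limit read from the data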;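 note: plate controls were DMSO wells with enzyme for no effect and wells lacking enzyme for full effect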
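Assay system: SCP-1 catalytic fragment, aa 76-261 | Buffer or medium: Tris acetate buffer pH 5.5 with MgCl2 and Tween-20 | Compound: One concentration, 20 µM, with 1.0% DMSO | Also added: Phospho 17-mer peptide substrate | Signal: Absorbance at 630 nm | Incubation: 45 min enzyme reaction at room temperature | Measure: % inhibition of SCP-1 phosphate liberation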
SUMO1-SIM PPI – modulators of human SUMO1-mediated protein-protein interactions. SUMO1 binding to a labelled peptide, TR-FRET, 1 h. inhibition, % at 20 µM. 0.33% of 360,000 active. P63165; in the data active = inhibition above about 37%
Target sequence (P63165 whole entry, looked up): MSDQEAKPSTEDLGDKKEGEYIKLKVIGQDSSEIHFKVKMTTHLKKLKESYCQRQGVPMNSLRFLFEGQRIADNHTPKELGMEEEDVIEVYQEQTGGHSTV
LMPTP block – LMPTP (human) inhibition; P24666; recombinant LMPTP-A, OMFP fluorogenic substrate, fluorescence intensity; inhibition, % at 20 µM; 0.22% of 360,000 active; AID 651560;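 active = compounds that cut the enzyme signal by at least half of the control window in the single-dose screen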;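 note: plate controls were DMSO wells with enzyme plus substrate for no effect and substrate without enzyme for full effect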
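Test system: LMPTP-A phosphatase enzyme; input: 0.625 nM LMPTP-A final; reagent: OMFP substrate, 400 µM final; compound dosing: 20 µM single dose, 3% DMSO; incubation: 50 min dark incubation at room temperature; measured by: endpoint fluorescence intensity from OMFP dephosphorylation; measure: % inhibition relative to no-enzyme and uninhibited control wells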
STEP inh – inhibitors of human striatal-enriched phosphatase STEP; P54829; recombinant STEP, OMFP fluorogenic substrate, fluorescence; inhibition, % at 20 µM; 0.25% of 360,000 active; AID 588621;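 active = inhibition at 20 µM, scaled per plate between control wells, above about 37%, limit read from the data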;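 note: 0% = DMSO with enzyme and substrate and 100% = substrate only without enzyme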
Target sequence (P54829 whole entry, looked up): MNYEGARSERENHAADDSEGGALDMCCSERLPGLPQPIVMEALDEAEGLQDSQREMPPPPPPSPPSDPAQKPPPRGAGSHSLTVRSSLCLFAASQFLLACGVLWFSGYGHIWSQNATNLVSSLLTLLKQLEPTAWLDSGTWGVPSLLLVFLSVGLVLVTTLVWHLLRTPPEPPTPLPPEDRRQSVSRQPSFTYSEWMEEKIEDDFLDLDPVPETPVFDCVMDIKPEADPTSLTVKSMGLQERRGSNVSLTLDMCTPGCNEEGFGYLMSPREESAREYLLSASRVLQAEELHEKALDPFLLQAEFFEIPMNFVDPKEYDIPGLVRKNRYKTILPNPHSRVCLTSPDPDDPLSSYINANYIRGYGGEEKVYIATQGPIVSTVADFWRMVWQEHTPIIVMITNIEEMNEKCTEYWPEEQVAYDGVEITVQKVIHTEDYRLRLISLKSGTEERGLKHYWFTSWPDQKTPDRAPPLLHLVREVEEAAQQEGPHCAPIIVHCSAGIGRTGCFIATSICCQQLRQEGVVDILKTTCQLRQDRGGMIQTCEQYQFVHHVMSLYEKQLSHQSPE
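Measure: Control-normalized % inhibition with plate pattern correction | Test system: STEP phosphatase, cell-free reaction | Medium: pH 6.0 Bis-Tris with DTT and Tween 20 | Technique: Fluorescence, 480/540 nm | Times: Reaction 20 min, ambient temperature | Doses: Single compound dose of 20 µM, 1% DMSO final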
Rpn11 inh – blocks the human proteasome subunit Rpn11; O00487; human 26S proteasome, Ub4-pepOG fluorescence polarization; 20S core pre-blocked with epoxomicin; inhibition, % at 20 µM; 0.59% of 360,000 active; AID 588493;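 active = inhibition at 20 µM, scaled to each plate's controls, above about 33%, limit read from the data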
DNMT1 block – inhibitors of human DNMT1; 0.83% of 360,000 active; inhibition (reported as % activation of signal), % at 10 µM; P26358; AID 588458; DNMT1 molecular beacon, Hinp1I cleavage, fluorescence; in the data active = inhibition above about 50%
Rpn11 inh conf – Rpn11 inhibition confirmation, single concentration. inhibition, % at 20 µM. purified human 26S proteasome, Ub4-pepOG fluorescence polarization; proteasome pretreated with epoxomicin. shares compounds with Rpn11 inh. 29% of 1,900 active
MMP-2 counter – MMP-2 (human) inhibition counter-screen; inhibition, % at 20 µM; recombinant MMP-2, FRET peptide cleavage fluorescence; shares compounds with Rpn11 inh; 4% of 1,900 active;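 note: human MMP-2 activated beforehand with APMA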
Thrombin FP – blocks bovine thrombin, flagging nonselective RPN11 hits; 13% of 1,900 active; inhibition, % at 20 µM; AID 602333; shares compounds with Rpn11 inh; bovine thrombin cleavage of Ub4-pepOG, fluorescence polarization;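 active = mean inhibition at least 40% at 20 µM, or signal 3 deviations below plate average, so some actives read negative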;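 note: plate controls were thrombin with DMSO for no effect and buffer wells lacking thrombin for full effect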
* hit, by the source's call; . = no result shown. Cut-off read from the data, not from the text of the source, unless noted: active = inhibition above about 40%; inactive = the rest.

SMILES	Scp1 inh	SUMO1-SIM PPI	LMPTP block	STEP inh	Rpn11 inh	DNMT1 block	Rpn11 inh conf	MMP-2 counter	Thrombin FP
Cc1c2cnn(CC(=O)NCCN3CCOCC3)c(=O)c2c(C)n1Cc1ccccc1F	9.6	4.7	-1.2	-0.9	6.8	3.3	.	.	.
Cc1ccc(N=C2NC(=O)/C(=C/c3cccs3)S2)cc1C	-27.1	-11.5	1.8	1.0	98.9*	3.1	63.6*	3.5	-0.3
CCOc1ccc(NC(=O)CN(C)C(=O)c2cc3c(s2)CCC(C)C3)cc1OCC (stereo unspecified)	-9.3	5.1	0.9	1.4	8.7	-9.1	.	.	.
COc1cc(OC)cc(-c2c(C#Cc3ccsc3)c3cc(-c4ccc(C(N)=O)cc4)ccc3n2C)c1	46.0	5.4	3.2	-0.2	47.9*	-23.0	12.1	6.7	10.4
Cc1cc(C)c2c(N)c(C(=O)N/N=C/c3cccs3)sc2n1	-1.9	-40.7	0.4	-0.3	95.1*	-4.4	58.5*	-11.9	40.8*
Cc1cc(C)cc(NC(=O)Cn2nnc(C(=O)NCc3ccc4c(c3)OCO4)c2N)c1	-5.5	6.4	25.8	-0.1	157.1*	38.0	101.3*	14.2	-9.3
CC[n+]1c(/C=C(\C)OC)sc2ccccc21	-0.6	1.3	23.1	1.1	24.4	5.4	.	.	.
Cc1ccc(CNC(=O)c2ccc(N3CCC4(CC3)CC(c3cccc(Br)c3)=NO4)c(NC(=O)c3cccc(C)c3)c2)cc1	-0.2	4.0	4.9	4.6	42.1*	-1.2	7.1	-0.7	8.5
CN1CCN(Cc2nc3ccccc3c(=O)n2Cc2nc(-c3ccc4ccccc4c3)cs2)CC1	1.9	-47.3	-4.4	2.2	11.3	-11.0	.	.	.
O=C(N/N=C/c1ccoc1)c1cccc([N+](=O)[O-])c1	24.3	-23.5	1.0	9.5	-4.1	21.7	.	.	.
COc1cc(C(=O)Nc2nnc(-c3sccc3C)s2)cc(OC)c1OC	-2.2	20.2	2.3	3.7	174.2*	1.9	30.8	-52.3	64.0*
Fc1ccc2c(-c3cccc(C(F)(F)F)c3)c(-c3ccccc3)ncc2c1	6.0	5.0	4.7	0.5	4.9	11.6	.	.	.
CCOc1cc(/C=C2\SC(=S)N(C(C(=O)O)c3ccccc3)C2=O)ccc1O (stereo unspecified)	4.5	-21.5	1.4	1.3	112.2*	-3.9	62.8*	13.4	72.3*
O=C(O)C(c1ccccc1)N1C(=O)/C(=C\c2ccc(O)c(O)c2)SC1=S (stereo unspecified)	31.1	-12.9	5.4	10.6	85.0*	9.5	61.0*	31.1	47.5*
O=C(COC(=O)Cc1ccsc1)Nc1ccc(Br)cc1F	-12.6	2.9	-0.6	1.4	7.0	0.0	.	.	.
CCOC(=O)NC(=O)/C(C#N)=C/c1ccc(N(C)C)cc1	-4.2	-58.4	4.8	2.2	126.5*	2.4	116.7*	-28.2	98.0*
Cc1ccc(S(=O)(=O)NCCSCc2ccco2)cc1	1.6	-4.3	0.3	2.2	6.8	-5.5	.	.	.
CCCc1nc2oc3ccccc3c(=O)c2c(=O)n1-c1ccc(C)cc1	-7.9	5.6	-1.8	2.3	-0.1	8.6	.	.	.
CCOC(=O)c1ccc(-c2ccc3oc(-c4ccsc4)cc(=O)c3c2)cc1F	-4.4	-42.0	1.8	1.8	43.4*	10.3	-7.6	-20.6	-11.4
N#Cc1c(C(F)(F)F)cc(-c2ccc(Cl)c(Cl)c2)nc1SCCN1CCOCC1	3.1	-5.2	4.3	6.0	52.1*	-2.1	16.8	-16.8	38.2
Cc1ccc(CN(C(=O)c2csnn2)C(C(=O)NC2CCCC2)c2ccccn2)cc1 (stereo unspecified)	-0.8	-0.9	-1.6	0.9	48.4*	3.2	-22.9	-38.7	-20.0
CCn1c(CN2CCN(c3ccc(OC)cc3)CC2)nc2cc(S(=O)(=O)N(C)C)ccc21	-7.1	6.9	1.6	0.8	0.6	-0.8	.	.	.
N/C(=N\c1nc2c(c(=O)[nH]1)CCC2)Nc1cccc2ccccc12	0.5	1.0	-0.8	1.3	36.1*	1.7	47.3*	-5.9	6.1
CN(C(=O)CC(NC(=O)c1ccccc1Cl)c1ccccc1)c1ccccc1 (stereo unspecified)	-3.1	5.3	0.0	-0.5	1.8	2.1	.	.	.
O=C(COC(=O)c1cnccn1)c1cccc([N+](=O)[O-])c1	-4.3	-12.8	-0.9	0.6	1.1	-3.3	.	.	.
SMILES	Scp1 inh	SUMO1-SIM PPI	LMPTP block	STEP inh	Rpn11 inh	DNMT1 block	Rpn11 inh conf	MMP-2 counter	Thrombin FP
COCCn1c(SCc2nc3scc(-c4ccc(Cl)cc4)c3c(=O)[nH]2)nnc1-c1cccc(C)c1	4.0	1.4	3.9	-1.1	50.3*	-2.9	23.8	-8.8	3.6
COCCNC(=O)c1c(NC(=O)c2nc(SC)ncc2Cl)sc2c1CCCC2	6.7	-2.1	15.9	0.4	81.1*	20.1	45.2*	-47.5	33.9
O=c1c2c3c(sc2nc2n1CCCCC2)CCC3	-6.9	5.3	-1.6	3.6	1.7	5.4	.	.	.
Cc1cccc(N=C2NC(=O)/C(=C\c3cccs3)S2)c1	-7.3	-5.5	4.5	2.2	41.6*	8.5	-1.3	-39.9	-11.8
CCOC(=O)C1=C(COC(=O)/C=C/c2cccc([N+](=O)[O-])c2)NC(=O)NC1C (stereo unspecified)	1.3	-22.8	0.2	2.9	-1.8	0.4	.	.	.
COc1ccc2c(C)cc(SCC#N)nc2c1	-4.4	4.0	1.0	-0.7	41.0*	-4.8	36.6	-63.7	18.8
CCOc1ccc(CCNC(=O)c2nnn(CC(=O)Nc3ccc(C)cc3)c2N)cc1OCC	-0.9	2.8	-2.2	-1.4	84.3*	4.9	87.4*	-5.7	1.8
Clc1cccc(Cc2c(-c3ccccc3)nc3c4ccccc4ccn23)c1	.	-1.6	4.7	-0.5	17.8	-7.5	.	.	.
COc1cc(/C=C2\SC(=S)N(C(C(=O)O)c3ccccc3)C2=O)ccc1O (stereo unspecified)	-12.0	-17.8	0.3	4.4	80.7*	-2.7	56.0*	-15.2	73.2*
COc1cccc(/C=N/NC(=O)c2cc3c(OC)cccc3[nH]2)c1OC	12.6	-2.3	0.3	0.7	-8.5	-8.7	.	.	.
CC(=O)c1cccc(NS(=O)(=O)N(C)C)c1	-1.8	0.0	-1.2	4.8	127.6*	-1.1	-2.1	-4.0	-6.8
N#CCc1c(C#N)c(N)nc(N2CCCC(O)C2)c1C#N (stereo unspecified)	-0.8	6.7	1.4	-2.7	6.7	-3.2	.	.	.
COc1ccc(/C=C2\Oc3cc(OCC(=O)N4CCC[C@H]4CO)ccc3C2=O)c(OC)c1	27.0	-21.9	-0.2	-1.3	75.2*	-6.7	72.7*	-52.5	62.4*
